FGF22 binding = shifts melting point of recombinant human FGF22; AID 651658; activity (Tm shift, normalised), % at 9.99 µM; actives 1.5% (n = 340,000); recombinant FGF22 thermal shift, SYPRO orange fluorescence; percent of sucrose octasulfate shift, DMSO zero;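 active = mean Tm shift, scaled 0 neutral to 100 positive control, at about 1.3% or above, every replicate too, limit read from the data; inconclusive = no clear call, values can overlap the other calls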
ERAP1 HTS inh = blocks human ERAP1 aminopeptidase activity | inhibition, % at 10.7 µM | actives 0.15% (n = 340,000) | Q9NZ08 | AID 652197 | recombinant ERAP1, Leu-AMC fluorescence, 60 min;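 active = mean replicate inhibition of at least 30%, or all replicates individually reaching that 30% level; inactive = mean below 30% and not every replicate reaching it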;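 note: 0% = neutral control wells and 100% = L-leucinethiol positive control wells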
Target sequence (Q9NZ08 whole entry, looked up): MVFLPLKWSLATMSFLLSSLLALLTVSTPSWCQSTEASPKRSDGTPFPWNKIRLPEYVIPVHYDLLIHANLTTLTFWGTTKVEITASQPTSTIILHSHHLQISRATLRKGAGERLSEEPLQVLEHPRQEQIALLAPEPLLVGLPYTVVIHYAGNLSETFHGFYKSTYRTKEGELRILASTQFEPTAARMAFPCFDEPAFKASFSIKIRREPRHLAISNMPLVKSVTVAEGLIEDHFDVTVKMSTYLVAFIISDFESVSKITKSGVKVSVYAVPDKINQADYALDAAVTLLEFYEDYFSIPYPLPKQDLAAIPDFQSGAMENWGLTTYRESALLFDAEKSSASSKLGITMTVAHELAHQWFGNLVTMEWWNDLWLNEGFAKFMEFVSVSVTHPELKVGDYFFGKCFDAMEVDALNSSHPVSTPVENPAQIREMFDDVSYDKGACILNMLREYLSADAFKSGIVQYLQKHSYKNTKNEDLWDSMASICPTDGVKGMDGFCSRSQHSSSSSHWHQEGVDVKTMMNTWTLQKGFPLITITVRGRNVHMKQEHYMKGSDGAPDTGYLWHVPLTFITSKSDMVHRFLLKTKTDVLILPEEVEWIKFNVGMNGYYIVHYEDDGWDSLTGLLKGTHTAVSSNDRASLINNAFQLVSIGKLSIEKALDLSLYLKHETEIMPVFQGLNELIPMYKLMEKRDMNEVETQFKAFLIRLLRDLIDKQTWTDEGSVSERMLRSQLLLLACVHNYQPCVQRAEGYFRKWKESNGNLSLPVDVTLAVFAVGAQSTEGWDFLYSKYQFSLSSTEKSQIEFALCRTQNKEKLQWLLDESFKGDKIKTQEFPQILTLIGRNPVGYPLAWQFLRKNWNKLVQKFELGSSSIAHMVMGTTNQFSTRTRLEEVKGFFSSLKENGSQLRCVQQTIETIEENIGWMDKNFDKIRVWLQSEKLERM
CFTR F508del cor = CFTR F508del correction in bronchial cells; actives 0.36% (n = 350,000); activity (quench increase), % at 7.58 µM; CFBE cells, YFP halide quenching; stimulated with forskolin plus potentiator P3; % fluorescence drop versus neutral controls;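 active = mean added fluorescence quench of at least 8% versus neutral control, with both replicates also reaching 8%; inconclusive = only one of the mean or replicate conditions met; inactive = mean below 8% and not both replicates reaching 8%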;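 note: cells transiently co-express mutant CFTR-F508del with the halide-sensitive YFP; corrector assay measuring rescue of mutant channel to the surface after 24 h compound exposure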
DENV2 CPE rescue = DENV2-induced cell death inhibition; CPE inhibition, % at 9.99 µM; actives 1.7% (n = 350,000); AID 651640; DENV2-infected cells, cytopathic effect rescue, plate reader; in the data active = CPE inhibition above about 20%, passing the limit was not always enough; inconclusive = no clear call, values can overlap the other calls; tested in BHK-21 cells;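 note: 0% = median of neutral control wells and 100% = median of positive control wells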
E-selectin induc = E-selectin induction on HUVECs. HUVEC E-selectin immunofluorescence imaging; normalized: neutral wells 0, TNF-alpha wells 100. AID 686992. activation, % at 7.58 µM. actives 0.37% (n = 260,000). P16581;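 active = mean E-selectin-positive cell signal at least 10% of the positive control, reached in at least 60% of replicates, without over 20% cell loss; inconclusive = no rule given, readout overlaps actives, possibly toxicity-flagged; inactive = the rest, including those meeting only one limit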
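System: HUVEC / Compound: single concentration / Signal: immunofluorescence imaging / Read-out: percent E-selectin-positive cells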
The depositor's hits bear a star; ? = inconclusive; nt = no result shown. Most compounds without a hit are left out; they make up all but 3.7% or so of the library.

SMILES | FGF22 binding | ERAP1 HTS inh | CFTR F508del cor | DENV2 CPE rescue | E-selectin induc
COc1ccc(OC)c(S(=O)(=O)NC(=O)C2(C)CCN2C(=O)c2ccco2)c1 (configuration not stated) | 0 | 8 | 3 | 9 | 0
FC(F)c1nnc2c(Cl)cc(C(F)(F)F)cn12 | 44* | -2 | 2 | nt | nt
Cc1ccc(S(=O)(=O)N(C)C[C@H]2Oc3ccc(NC(=O)Cc4ccccc4)cc3CC(=O)N([C@H](C)CO)C[C@@H]2C)cc1 | 0 | 2 | -3 | ? | 1
CCOC(=O)C1CCCN(c2c(N3CCN(C)CC3)c(=O)c2=O)C1 (configuration not stated) | 0 | -2 | 3 | -4 | 4
COc1ccc(OCC(=O)OCC(=O)Nc2cc(S(=O)(=O)N3CCOCC3)ccc2Cl)cc1 | 43* | 0 | 2 | 5 | 0
CC1(C(=O)NS(=O)(=O)c2ccccc2Cl)CCN1C(=O)c1ccco1 (configuration not stated) | 0 | 5 | 3 | 22* | 0
CCCCc1nc2cc(C(=O)NCc3cn(C)nc3C)ccc2o1 | 0 | -2 | -1 | 47* | 0
CN(C)CCCNC(=O)C[C@H]1CC[C@@H]2[C@H](COc3ccc(NC(=O)c4ccccc4F)cc3C(=O)N2C)O1 | 0 | -4 | 0 | -4 | 0
CC(C)NC(=O)N1[C@@H](CO)[C@@H](c2ccccc2)C12CN(C(=O)CN(C)C)C2 | 0 | -4 | -5 | 3 | 0
CCOc1ccc(S(=O)(=O)N2CCOCC2)cc1NC(=O)CSCC(=O)Nc1ccc(C)cc1 | 0 | -5 | 0 | ? | 1
COc1ccc(NC(=O)Nc2ccc3c(c2)C(=O)N([C@@H](C)CO)C[C@H](C)[C@@H](CN(C)C(=O)Nc2ccc(F)cc2)OCCCC[C@H](C)O3)cc1 | 0 | 0 | -1 | -2 | 0
COc1ccc(S(=O)(=O)N2CCOCC2)cc1NC(=O)COC(=O)C1COc2ccccc2O1 (configuration not stated) | 0 | 3 | nt | ? | 118*
Cc1cc(OCC(=O)OCC(=O)Nc2cc(S(=O)(=O)N3CCOCC3)ccc2Cl)ccc1Cl | 0 | 0 | 0 | 16 | 0
O=C(COC(=O)C1CCC1)Nc1cc(S(=O)(=O)N2CCOCC2)ccc1Cl | nt | 0 | 13* | -6 | 0
Cc1ccc(S(=O)(=O)N(C)C)cc1NC(=O)COC(=O)C1CCCC1 | 0 | 1 | -1 | 34* | 0
C[C@H]1CN([C@@H](C)CO)S(=O)(=O)c2ccc(C#CCN(C)C)cc2O[C@@H]1CN(C)S(C)(=O)=O | 0 | 2 | -2 | -4 | 0
CCOC(=O)C1CCCN(C(=S)Nc2ccc(S(=O)(=O)N3CCOCC3)cc2)C1 (configuration not stated) | 43* | 4 | 5 | 5 | 1
O=C(CN(Cc1ccco1)Cc1ccco1)Nc1cc(S(=O)(=O)N2CCCCC2)ccc1Cl | 0 | 0 | 9.4* | -3 | nt
C[C@H]1CN([C@@H](C)CO)C(=O)Cc2cc(NS(=O)(=O)c3ccc(Cl)cc3)ccc2O[C@H]1CN(C)C(=O)Nc1ccc2c(c1)OCO2 | nt | nt | -1 | nt | 0
COc1ccc(CN2[C@@H](CC(=O)O)c3cc(C(F)(F)F)ccc3S2(=O)=O)cc1 | 0 | 3 | -1 | -5 | 0
C[C@@H]1CCCCO[C@@H](CN(C)S(=O)(=O)c2ccc(Cl)cc2)[C@H](C)CN([C@@H](C)CO)C(=O)c2cc(NC(=O)c3ccncc3)ccc2O1 | 0 | 3 | 5 | ? | nt
COc1ccc(CN(C)C[C@H]2OCCCC[C@@H](C)Oc3ccc(NC(=O)c4ccncc4)cc3C(=O)N([C@@H](C)CO)C[C@H]2C)cc1 | 0 | -1 | -2 | -3 | 0
COC(=O)C[C@H]1c2cc(C(F)(F)F)ccc2S(=O)(=O)N1Cc1ccc(OC)cc1 | -1 | nt | -3 | 20* | 0
CCOC(=O)C1CCCN(c2c(N3CCOCC3)c(=O)c2=O)C1 (configuration not stated) | 0 | 5 | -1 | 46* | -1
COc1ccccc1CN1[C@@H](CC(C)=O)c2cc(C(F)(F)F)ccc2S1(=O)=O | 0 | nt | 0 | 71* | 0
SMILES | FGF22 binding | ERAP1 HTS inh | CFTR F508del cor | DENV2 CPE rescue | E-selectin induc
CCOC(=O)N1CCN(C(=S)Nc2cc(S(=O)(=O)N3CCOCC3)ccc2Cl)CC1 | 45* | 4 | -1 | 5 | 4
CC(=O)Nc1ccc2cc3ccc(NC(C)=O)cc3nc2c1 | 1 | 0 | 10.0* | 0 | 0
O=C(Nc1cc(S(=O)(=O)N2CCOCC2)ccc1Cl)C1CCC1 | nt | -9 | -3 | 19 | 0
C[C@H]1CN([C@@H](C)CO)C(=O)c2cc(-c3ccccc3F)cnc2O[C@@H]1CN(C)C(=O)NC1CCCC1 | 0 | 1 | 2 | -8 | -4
CC1CCCN(C(=S)Nc2ccc(S(=O)(=O)N3CCCCC3)cc2)C1 (configuration not stated) | 0 | 4 | 0 | -2 | 0
C[C@H]1CN([C@@H](C)CO)C(=O)c2cccc(NC(=O)c3ccncc3)c2O[C@@H]1CN(C)C(=O)Nc1ccc(C(F)(F)F)cc1 | 0 | 1 | -1 | -8 | -3
CC(C)NC(=O)N[C@H]1CC[C@H](CC(=O)NCCN2CCCC2)O[C@@H]1CO | 0 | 2 | 1 | nt | 0
CCOc1ccc(S(=O)(=O)N2CCOCC2)cc1NC(=O)CSCC(=O)Nc1ccc(OC)cc1 | 0 | 1 | 20* | 1 | 0
CO[C@@H]1CN(C)C(=O)c2ccc(NC(C)=O)cc2OC[C@@H](C)N(C(=O)c2ccccc2)C[C@@H]1C | 0 | -1 | 1 | -15 | 0
C[C@@H]1CN([C@H](C)CO)C(=O)Cc2cc(NS(=O)(=O)c3cn(C)cn3)ccc2O[C@@H]1CN(C)C(=O)Nc1ccc2c(c1)OCO2 | 0 | -1 | -4 | 18 | -3
COc1ccc(C)cc1NC(=O)COC(=O)C1COc2ccccc2O1 (configuration not stated) | 0 | -2 | -1 | 0 | nt
CC1(C(=O)NS(=O)(=O)c2ccccc2)CCN1C(=O)Cc1cccc2ccccc12 (configuration not stated) | 0 | 1 | -1 | 3 | 0
Cc1noc(C)c1NC(=O)N(C)C[C@@H]1Oc2ccc(NC(=O)CCN3CCOCC3)cc2CC(=O)N([C@@H](C)CO)C[C@@H]1C | 0 | -2 | -4 | 6 | 0
Cc1ccccc1S(=O)(=O)NC(=O)C1(C)CCN1C(=O)CC(c1ccccc1)c1ccccc1 (configuration not stated) | 0 | -1 | 3 | 38* | 0
CC(C)(C)c1ccc(S(=O)(=O)NC(=O)C2(C)CCN2C(=O)Cc2cccc3ccccc23)cc1 (configuration not stated) | 6.1* | -4 | 0 | 11 | 1
CCc1ccc(NC(=O)CNCc2ccc(OC)c(OC)c2)cc1 | 0 | 3 | 0 | 0 | 0
